Assays:
Bos taurus [1] = organism: Bos taurus; assay: Polymerizing activity of microtubule protein against the twice cycled microtubule protein; type: functional
How it was run: (§1)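 Twice-cycled microtubule protein, stored in liquid nitrogen, at 1.0 mg/mL final in 0.1 M MES, 1 mM EGTA, 0.5 mM MgCl₂, pH 6.6, 37 °C, no GTP. Compound at 2.5, 5.0 and 10 µM. Absorbance read every 10 s and initial linear slopes taken. EC0.01 = interpolated concentration giving an initial slope of 0.01 A unit/min.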

Bos taurus [2] = organism: Bos taurus; assay: Polymerizing activity of tubulin in glutamate against bovine brain tubulin homogenate was measured at 0.4 M concentrations; type: functional
How it was run: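 Purified, electrophoretically homogeneous bovine brain tubulin assembled at room temperature without GTP or Mg²⁺ in 0.4 M monosodium glutamate (from 2 M stock, pH 6.6). Polymer pelleted by centrifugation. IC₅₀ = drug concentration lowering supernatant protein by 50% versus no-drug control. Up to 40 µM. At least three independent experiments, or at least two where IC₅₀ exceeded 40 µM.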

Burkitts lymphoma cell = assay: Cytotoxic activity against was measured human Burkitt lymphoma cell lines.; type: functional, cell-based
How it was run: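 CA46 Burkitt lymphoma cells in 5.0-mL suspension culture, counted after 24 h at 37 °C under 5% CO₂. IC₅₀ = drug concentration halving the increase in cell number. Highest concentration 100 nM. At least two independent experiments.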

[3] = test system: Panel colon (Carcinoma cell lines); assay: Cytotoxic activity was measured against human colon carcinoma cell lines; type: functional, cell-based
How it was run: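 HCT116 colon carcinoma monolayers in 96-well plates, 48 h at 37 °C under 5% CO₂. Cell protein measured. IC₅₀ = concentration giving 50% inhibition of the increase in cell protein.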

Bos taurus [4] = organism: Bos taurus; assay: Polymerizing activity of tubulin in glutamate against bovine brain tubulin homogenate was measured at 0.8M concentrations; type: functional
How it was run: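 Bovine brain tubulin, purified to electrophoretic homogeneity, in 0.8 M monosodium glutamate (from 2 M stock, pH 6.6), room temperature, no GTP. Polymer removed by centrifugation. IC₅₀ = concentration reducing supernatant protein by 50% relative to drug-free control. Maximum 40 µM. At least three independent experiments, or at least two for IC₅₀ over 40 µM.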

ptx-10/22 = assay: Relative resistance was measured against human paclitaxel-resistant cell lines; type: functional, cell-based; conditions: 1A9(PTX22)
[5] = test system: Panel ovarian (Carcinoma cell lines); assay: Cytotoxic activity was measured against human Ovarian carcinoma cell lines; type: functional, cell-based
How it was run: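 Ovarian carcinoma line 1A9, a subclone of A2780, grown as monolayers in 96-well plates for 96 h at 37 °C, 5% CO₂. Cell protein quantitated (Skehan method). IC₅₀ = concentration inhibiting the increase in cell protein by 50%.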

Bos taurus [6] = organism: Bos taurus; assay: Polymerizing activity of microtubule protein.; type: functional; how it was run: as §1

COc1cc(OC)cc(C(=O)O[C@H]2[C@@H]3[C@]4(OC(C)=O)CO[C@@H]4C[C@H](O)[C@@]3(C)C(=O)[C@H](OC(C)=O)C3=C(C)[C@@H](OC(=O)[C@H](O)[C@@H](NC(=O)c4ccccc4)c4ccccc4)C[C@]2(O)C3(C)C)c1
EC0.01 (relative to paclitaxel) (Bos taurus [1]): 2.6 | IC50 (Bos taurus [2]): > 1.7 relative to paclitaxel | IC50 (Burkitts lymphoma cell): 1 relative to paclitaxel | IC50 [3]: 5.4 relative to paclitaxel | IC50 (Bos taurus [4]): 4.7 relative to paclitaxel | relative resistance (ptx-10/22): 0.57 | IC50 [5]: 3.3 relative to paclitaxel

COc1ccccc1C(=O)O[C@H]1[C@@H]2[C@]3(OC(C)=O)CO[C@@H]3C[C@H](O)[C@@]2(C)C(=O)[C@H](OC(C)=O)C2=C(C)[C@@H](OC(=O)[C@H](O)[C@@H](NC(=O)c3ccccc3)c3ccccc3)C[C@]1(O)C2(C)C
EC0.01 (relative to paclitaxel) (Bos taurus [1]): 1.5 | IC50 (Bos taurus [2]): > 1.7 relative to paclitaxel | IC50 (Burkitts lymphoma cell): 0.67 relative to paclitaxel | IC50 [3]: 1.9 relative to paclitaxel | IC50 (Bos taurus [4]): 1.2 relative to paclitaxel | relative resistance (ptx-10/22): 0.95 | IC50 [5]: 1.4 relative to paclitaxel

CC(=O)O[C@H]1C(=O)[C@@]2(C)[C@H]([C@H](OC(=O)c3ccc(F)c(F)c3)[C@]3(O)C[C@H](OC(=O)[C@H](O)[C@@H](NC(=O)c4ccccc4)c4ccccc4)C(C)=C1C3(C)C)[C@]1(OC(C)=O)CO[C@@H]1C[C@@H]2O
EC0.01 (relative to paclitaxel) (Bos taurus [1]): 2.2 | IC50 (Bos taurus [2]): > 1.7 relative to paclitaxel | IC50 (Burkitts lymphoma cell): 0.33 relative to paclitaxel | IC50 [3]: 2.7 relative to paclitaxel | IC50 (Bos taurus [4]): 3.1 relative to paclitaxel | relative resistance (ptx-10/22): 0.57 | IC50 [5]: 3.4 relative to paclitaxel

CCOc1cccc(C(=O)O[C@H]2[C@@H]3[C@]4(OC(C)=O)CO[C@@H]4C[C@H](O)[C@@]3(C)C(=O)[C@H](OC(C)=O)C3=C(C)[C@@H](OC(=O)[C@H](O)[C@@H](NC(=O)c4ccccc4)c4ccccc4)C[C@]2(O)C3(C)C)c1
EC0.01 (relative to paclitaxel) (Bos taurus [6]): 1.1 | IC50 (Bos taurus [2]): 1.4 relative to paclitaxel | IC50 (Burkitts lymphoma cell): 1 relative to paclitaxel | IC50 [3]: 1.6 relative to paclitaxel | IC50 (Bos taurus [4]): 1.2 relative to paclitaxel | relative resistance (ptx-10/22): 0.37 | IC50 [5]: 1.7 relative to paclitaxel

CC(=O)O[C@H]1C(=O)[C@@]2(C)[C@H]([C@H](OC(=O)c3cccc(OC(C)C)c3)[C@]3(O)C[C@H](OC(=O)[C@H](O)[C@@H](NC(=O)c4ccccc4)c4ccccc4)C(C)=C1C3(C)C)[C@]1(OC(C)=O)CO[C@@H]1C[C@@H]2O
EC0.01 (relative to paclitaxel) (Bos taurus [1]): > 140 | IC50 (Bos taurus [2]): > 1.7 relative to paclitaxel | IC50 (Burkitts lymphoma cell): 1.3 relative to paclitaxel | IC50 [3]: 17 relative to paclitaxel | IC50 (Bos taurus [4]): > 8.9 relative to paclitaxel | relative resistance (ptx-10/22): 0.29 | IC50 [5]: 15 relative to paclitaxel

CC(=O)O[C@H]1C(=O)[C@@]2(C)[C@H]([C@H](OC(=O)c3cc(F)c(F)c(F)c3)[C@]3(O)C[C@H](OC(=O)[C@H](O)[C@@H](NC(=O)c4ccccc4)c4ccccc4)C(C)=C1C3(C)C)[C@]1(OC(C)=O)CO[C@@H]1C[C@@H]2O
EC0.01 (relative to paclitaxel) (Bos taurus [1]): 1.8 | IC50 (Bos taurus [2]): > 1.7 relative to paclitaxel | IC50 (Burkitts lymphoma cell): 1.3 relative to paclitaxel | IC50 [3]: 3.4 relative to paclitaxel | IC50 (Bos taurus [4]): 4.7 relative to paclitaxel | relative resistance (ptx-10/22): 0.62 | IC50 [5]: 3.2 relative to paclitaxel

CC(=O)O[C@H]1C(=O)[C@@]2(C)[C@H]([C@H](OC(=O)c3cccc([N+](=O)[O-])c3)[C@]3(O)C[C@H](OC(=O)[C@H](O)[C@@H](NC(=O)c4ccccc4)c4ccccc4)C(C)=C1C3(C)C)[C@]1(OC(C)=O)CO[C@@H]1C[C@@H]2O
EC0.01 (relative to paclitaxel) (Bos taurus [1]): 0.69 | IC50 (Bos taurus [2]): > 1.7 relative to paclitaxel | IC50 (Burkitts lymphoma cell): 1 relative to paclitaxel | IC50 [3]: 0.88 relative to paclitaxel | IC50 (Bos taurus [4]): 1.6 relative to paclitaxel | relative resistance (ptx-10/22): 0.76 | IC50 [5]: 1.3 relative to paclitaxel

CC(=O)O[C@H]1C(=O)[C@@]2(C)[C@H]([C@H](OC(=O)c3cc(N=[N+]=[N-])cc(N=[N+]=[N-])c3)[C@]3(O)C[C@H](OC(=O)[C@H](O)[C@@H](NC(=O)c4ccccc4)c4ccccc4)C(C)=C1C3(C)C)[C@]1(OC(C)=O)CO[C@@H]1C[C@@H]2O
EC0.01 (relative to paclitaxel) (Bos taurus [1]): 0.67 | IC50 (Bos taurus [2]): > 1.7 relative to paclitaxel | IC50 (Burkitts lymphoma cell): 1 relative to paclitaxel | IC50 [3]: 1.6 relative to paclitaxel | IC50 (Bos taurus [4]): 4 relative to paclitaxel | relative resistance (ptx-10/22): 0.4 | IC50 [5]: 1.3 relative to paclitaxel

CC(=O)O[C@H]1C(=O)[C@@]2(C)[C@H]([C@H](OC(=O)c3cccc(I)c3)[C@]3(O)C[C@H](OC(=O)[C@H](O)[C@@H](NC(=O)c4ccccc4)c4ccccc4)C(C)=C1C3(C)C)[C@]1(OC(C)=O)CO[C@@H]1C[C@@H]2O
EC0.01 (relative to paclitaxel) (Bos taurus [1]): 0.79 | IC50 (Bos taurus [2]): > 1.7 relative to paclitaxel | IC50 (Burkitts lymphoma cell): 2.3 relative to paclitaxel | IC50 [3]: 0.85 relative to paclitaxel | IC50 (Bos taurus [4]): 3.1 relative to paclitaxel | relative resistance (ptx-10/22): 0.35 | IC50 [5]: 1.6 relative to paclitaxel
